From ChEMBL document CHEMBL3352166, “Structure-guided design and development of novel benzimidazole class of compounds targeting DNA gyraseB enzyme of Staphylococcus aureus” (Bioorg Med Chem, 2014)
≈ marks a conversion by molar mass, not a printed value.

Tests used:
DNA gyrase subunit B = DNA gyrase subunit B (Staphylococcus aureus, UniProt P0A0K8); experiment: Inhibition of Staphylococcus aureus DNA gyrase B ATPase activity
[1] = Cytotoxicity against human HEK293 cells assessed as reduction in cell viability at 100 uM after 72 hrs by MTT assay; type: cell-based; conditions: read-out: INH
Summary of the method: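 HEK-293 cells were seeded at 5000 per well and left 24 h, then washed. They were exposed to 100 µM in RPMI + 5% FBS + 1% penicillin/streptomycin, with final DMSO ≤0.5%, for 72 h at 37 °C in 5% CO2. DMSO-treated cultures served as controls. Viability was read by MTT at 570 nm, in triplicate, as percentage inhibition.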

Staphylococcus aureus [2] = experiment: Antimicrobial activity against methicillin-resistant Staphylococcus aureus MTCC 96 after 16 to 24 hrs by agar dilution method; type: functional
Summary of the method: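 Agar dilution per CLSI guidelines on Mueller-Hinton agar. Overnight colonies suspended to about 10^6 cfu/mL, and 1 mL added to 19 mL medium. Stocks in 0.9% saline, tested over about 10 doubling dilutions from 100 µM to 0.1 µM. Plates incubated at 35 °C in ambient air for 16-20 h. MIC taken as the lowest concentration preventing visible growth.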

Staphylococcus aureus [3] = experiment: Antimicrobial activity against Staphylococcus aureus MTCC 3160 after 16 to 24 hrs by agar dilution method; type: functional
Summary of the method: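 MIC by agar dilution per CLSI on Mueller-Hinton agar. Overnight colonies were suspended to about 10^6 cfu/mL, and 1 mL was added to 19 mL medium. Compounds were made up in 0.9% saline and tested over about 10 doubling dilutions, 100 µM to 0.1 µM. Plates ran 16-20 h at 35 °C in ambient air. MIC was the lowest concentration preventing visible growth.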

DNA gyrase = DNA gyrase (Staphylococcus aureus, UniProt P0A0K8+P20831); experiment: Inhibition of Staphylococcus aureus DNA gyrase-mediated supercoiling of relaxed DNA using pBR 322 as substrate by agarose gel electrophoresis analysis; type: protein-complex assay
Sequence of DNA gyrase (P0A0K8 whole entry): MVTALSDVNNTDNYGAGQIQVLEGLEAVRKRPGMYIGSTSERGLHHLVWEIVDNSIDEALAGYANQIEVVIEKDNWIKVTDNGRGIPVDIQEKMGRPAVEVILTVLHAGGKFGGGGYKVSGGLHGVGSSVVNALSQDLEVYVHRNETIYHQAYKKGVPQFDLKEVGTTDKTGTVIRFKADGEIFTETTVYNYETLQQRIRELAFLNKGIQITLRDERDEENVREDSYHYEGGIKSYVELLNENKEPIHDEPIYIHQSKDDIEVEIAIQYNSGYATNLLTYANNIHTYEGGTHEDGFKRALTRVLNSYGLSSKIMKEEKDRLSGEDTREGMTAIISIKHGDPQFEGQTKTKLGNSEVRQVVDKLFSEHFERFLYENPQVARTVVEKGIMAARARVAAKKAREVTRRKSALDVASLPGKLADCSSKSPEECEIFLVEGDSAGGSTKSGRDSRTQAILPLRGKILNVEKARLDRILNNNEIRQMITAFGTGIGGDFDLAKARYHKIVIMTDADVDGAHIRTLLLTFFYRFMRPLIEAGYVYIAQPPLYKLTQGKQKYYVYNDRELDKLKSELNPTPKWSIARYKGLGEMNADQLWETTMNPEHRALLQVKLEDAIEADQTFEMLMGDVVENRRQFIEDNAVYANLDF
Sequence of DNA gyrase (P20831 whole entry): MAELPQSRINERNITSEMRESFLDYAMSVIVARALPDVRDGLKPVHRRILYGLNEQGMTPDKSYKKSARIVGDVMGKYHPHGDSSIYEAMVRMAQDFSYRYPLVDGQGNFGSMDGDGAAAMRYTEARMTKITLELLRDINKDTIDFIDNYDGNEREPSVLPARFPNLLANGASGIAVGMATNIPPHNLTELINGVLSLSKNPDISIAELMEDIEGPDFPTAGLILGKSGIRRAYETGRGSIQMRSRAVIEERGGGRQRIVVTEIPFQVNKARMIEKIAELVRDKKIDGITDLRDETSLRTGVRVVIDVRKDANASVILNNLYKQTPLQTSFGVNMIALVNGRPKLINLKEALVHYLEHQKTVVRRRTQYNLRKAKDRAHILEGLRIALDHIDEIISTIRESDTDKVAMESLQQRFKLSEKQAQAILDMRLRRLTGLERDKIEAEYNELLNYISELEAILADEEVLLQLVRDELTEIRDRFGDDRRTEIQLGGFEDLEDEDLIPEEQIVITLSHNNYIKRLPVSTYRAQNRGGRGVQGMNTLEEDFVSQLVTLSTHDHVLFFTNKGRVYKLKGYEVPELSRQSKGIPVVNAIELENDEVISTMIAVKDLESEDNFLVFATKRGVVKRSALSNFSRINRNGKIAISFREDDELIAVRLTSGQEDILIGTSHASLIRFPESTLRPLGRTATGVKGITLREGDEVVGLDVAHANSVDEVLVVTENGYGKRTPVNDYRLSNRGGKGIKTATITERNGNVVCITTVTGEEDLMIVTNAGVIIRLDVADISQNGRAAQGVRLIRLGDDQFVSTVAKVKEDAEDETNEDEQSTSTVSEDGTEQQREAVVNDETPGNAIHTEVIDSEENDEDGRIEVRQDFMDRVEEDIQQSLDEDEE

Staphylococcus aureus [4] = experiment: Inhibition of biofilm formation in methicillin-resistant Staphylococcus aureus MTCC 96 after 24 hr incubation by tissue culture plate method; conditions: MTCC 96, 24 h

Sequence of DNA gyrase subunit B (P0A0K8 whole entry): as the sequence (P0A0K8 whole entry) above

Structure (SMILES) | IC50 (DNA gyrase subunit B) [µM] | cytotoxicity at 72 h, 100 µM [1] [%] | MIC (Staphylococcus aureus [2]) [µM] | MIC (Staphylococcus aureus [3]) [µM] | IC50 (DNA gyrase) [µM] | IC50 (Staphylococcus aureus [4]) [µM]
COC(=O)CCCC(=O)Nc1ccc(-c2nc3cc(Cl)ccc3[nH]2)cc1 | 35.6 | 27.9 | 134 (≈ 50 µg/mL) | 67.2 (≈ 25 µg/mL) | 22.2 | > 100
O=C(O)CCCCC(=O)Nc1ccc(-c2nc3cc(Cl)ccc3[nH]2)cc1 | 13.1 | 39.7 | 33.6 (≈ 12.5 µg/mL) | 33.6 (≈ 12.5 µg/mL) | 8.91 | 39.2
O=C(O)CC(=O)Nc1ccc(-c2nc3cc([N+](=O)[O-])ccc3[nH]2)cc1 | 4.93 | 26.9 | 18.3 (≈ 6.24 µg/mL) | 9.18 (≈ 3.12 µg/mL) | 2.23 | 18.4
O=C(O)CCC(=O)Nc1ccc(-c2nc3cc([N+](=O)[O-])ccc3[nH]2)cc1 | 17.5 | 24.6 | 17 (≈ 6.01 µg/mL) | 17 (≈ 6.01 µg/mL) | 8.32 | 27.9
O=C(O)CCCC(=O)Nc1ccc(-c2nc3cc([N+](=O)[O-])ccc3[nH]2)cc1 | 6.83 | 27.2 | 44.1 (≈ 16.3 µg/mL) | 33.9 (≈ 12.5 µg/mL) | 6.12 | 62.3
COC(=O)CCCC(=O)Nc1ccc(-c2nc3cc([N+](=O)[O-])ccc3[nH]2)cc1 | 9.83 | 35.9 | 32.7 (≈ 12.5 µg/mL) | 32.7 (≈ 12.5 µg/mL) | 5.3 | 59.3
O=C(O)CCCCC(=O)Nc1ccc(-c2nc3cc([N+](=O)[O-])ccc3[nH]2)cc1 | 9.82 | 31.7 | 32.6 (≈ 12.5 µg/mL) | 32.6 (≈ 12.5 µg/mL) | 6.09 | 44.2
COc1ccc2[nH]c(-c3ccc(NC(=O)CC(=O)O)cc3)nc2c1 | 11.1 | 27.4 | 76.8 (≈ 25 µg/mL) | 38.4 (≈ 12.5 µg/mL) | 18.4 | > 100
COc1ccc2[nH]c(-c3ccc(NC(=O)CCC(=O)O)cc3)nc2c1 | 13.4 | 26.7 | 73.7 (≈ 25 µg/mL) | 73.7 (≈ 25 µg/mL) | 11.3 | > 100
COc1ccc2[nH]c(-c3ccc(NC(=O)CCCC(=O)O)cc3)nc2c1 | 8.93 | 22.4 | 35.4 (≈ 12.5 µg/mL) | 35.4 (≈ 12.5 µg/mL) | 5.32 | 52.2
COC(=O)CCCC(=O)Nc1ccc(-c2nc3cc(OC)ccc3[nH]2)cc1 | 21.3 | 50.5 | 34 (≈ 12.5 µg/mL) | 68 (≈ 25 µg/mL) | 12.5 | 63.9
COc1ccc2[nH]c(-c3ccc(NC(=O)CCCCC(=O)O)cc3)nc2c1 | 22.9 | 29.4 | 34.1 (≈ 12.5 µg/mL) | 68 (≈ 25 µg/mL) | 12.5 | 71.1
O=C(O)CC(=O)Nc1ccc(-c2nc3cccnc3[nH]2)cc1 | 21.8 | 27.2 | 42.2 (≈ 12.5 µg/mL) | 42.2 (≈ 12.5 µg/mL) | 8.9 | 71.9
O=C(O)CCC(=O)Nc1ccc(-c2nc3cccnc3[nH]2)cc1 | 9.23 | 31.1 | 10.1 (≈ 3.12 µg/mL) | 20.1 (≈ 6.25 µg/mL) | 3.13 | 29.4
O=C(O)CCCC(=O)Nc1ccc(-c2nc3cccnc3[nH]2)cc1 | 18.5 | 33.8 | 38.5 (≈ 12.5 µg/mL) | 38.5 (≈ 12.5 µg/mL) | 6.98 | 88.1
COC(=O)CCCC(=O)Nc1ccc(-c2nc3cccnc3[nH]2)cc1 | 5.23 | 57.5 | 36.9 (≈ 12.5 µg/mL) | 36.9 (≈ 12.5 µg/mL) | 6.8 | 79.3
O=C(O)CCCCC(=O)Nc1ccc(-c2nc3cccnc3[nH]2)cc1 | 2.9 | 22.7 | 9.23 (≈ 3.12 µg/mL) | 4.61 (≈ 1.56 µg/mL) | 2.1 | 15.7
O=C(O)COCC(=O)Nc1ccc(-c2nc3ccccc3[nH]2)cc1 | 6.01 | 40 | 46.9 (≈ 15.3 µg/mL) | 38.4 (≈ 12.5 µg/mL) | 4.81 | 68.8
O=C(O)CSCC(=O)Nc1ccc(-c2nc3ccccc3[nH]2)cc1 | 22.8 | 13.1 | 37.6 (≈ 12.8 µg/mL) | 73.3 (≈ 25 µg/mL) | 12.5 | 82.1
O=C(O)COCC(=O)Nc1ccc(-c2nc3cc(F)ccc3[nH]2)cc1 | 6.12 | 14.5 | 9.1 (≈ 3.12 µg/mL) | 9.1 (≈ 3.12 µg/mL) | 2.9 | 19.6
O=C(O)CSCC(=O)Nc1ccc(-c2nc3cc(F)ccc3[nH]2)cc1 | 6.93 | 20.6 | 17.3 (≈ 6.22 µg/mL) | 34.8 (≈ 12.5 µg/mL) | 4.8 | 59.1
O=C(O)c1cn(C2CC2)c2cc(N3CCNCC3)c(F)cc2c1=O [CIPROFLOXACIN] |  |  |  |  |  | 16.9
CO[C@@H]1[C@@H](OC(N)=O)[C@@H](O)[C@H](Oc2ccc3c(O)c(NC(=O)c4ccc(O)c(CC=C(C)C)c4)c(=O)oc3c2C)OC1(C)C [NOVOBIOCIN] |  |  |  | 0.25 (≈ 0.153 µg/mL) |  | 
